Our source for the viability, differential viability (reversal) and inhibition values is PubChem BioAssay.

The structures appear in SMILES notation. Activity calls are given as the source filed them.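 How the source made its calls, unless noted: active means viability loss from added drug above about 55%, and viability with drug at most 40%, in both replicates (limit read from the data, passing the limit was not always enough); inconclusive means both conditions met in only one replicate; inactive means neither replicate meets both conditions.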

Assay [1] can be described thus: HUVEC growth inhibition – cell-based, human, primary screen (AID 575;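 active means viability at or below 30% in both replicate assays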;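 further: 100% = median of untreated cell wells with 0.1% DMSO on each plate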). Conditions: HUVEC proliferation, CellTiter-Glo luminescence, 72 h; at 10 µM; stronger effect = lower value. In short, it runs like this:
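System: primary human umbilical vein endothelial cells; Quantity: 1250 endothelial cells in each well; Buffer or medium: supplemented EBM, 2% fetal bovine serum; Doses: one dose, 10 µM final, 0.1% DMSO; Incubation: 72 h compound incubation; Technique: ATP-based CellTiter-Glo luminescent read; Evaluation: percent of median DMSO-control luminescence; Controls: vehicle and MePR control wells.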
For orientation: In ATP-based viability assays light output follows the ATP content of the culture.

The nature of assay [2]: growth inhibitors of H69AR lung tumor, primary screen, human, duplicate replicates (AID 580;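 active means viability at or under a set limit in both replicates, limit being median viability minus 3 SD, cut at about 48% in these data, passing the limit was not always enough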;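 further: 100% = mean luminescence of untreated wells and 0% = no signal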). Conditions: H69AR lung tumor cells viability, ATP luminescence, 72 h; at 10 µM; stronger effect = lower value.
Assay [3] is described as follows: reversal of MRP1-mediated doxorubicin resistance, pilot screen, H69AR cells, doxorubicin co-treatment (AID 601). Conditions: CellTiter-Glo, 72 h, at 10 µM; for differential viability (reversal): stronger effect = higher value.
The nature of assay [4]: 384-well plate pilot, post-Golgi transport modulator project, inhibition of yeast transport mutant growth (AID 636; in the data active means inhibition above about 31%). To be noted: absorbance 615 nm, about 18 h, stronger effect = higher value.
Assay [5] in a line: growth suppression of yeast trafficking mutant, preliminary HTS, modulators of trafficking downstream of Golgi apparatus project, 1536-format plate, OD 615 nm (AID 637; in the data active means inhibition above about 30%). Conditions: yeast transport mutant growth, absorbance 615 nm, 18 h; stronger effect = higher value.
Setting [6] is: H69AR cells + 2 uM doxorubicin, measured here: viability with 2 uM doxorubicin, stronger effect = lower value.
Where [7] appears, read: H69AR cells, compound alone cytotoxicity.

Regarding `Nc1nc(Nc2ccc(Cl)cc2Cl)nc(C(F)(F)F)n1`, the viability (as a rule, a read-out of living cells in per cent, often relative to untreated cells) in assay [1] is 73.9% (inactive); in assay [2], 89.8% (inactive); in assay [3] (setting [6]), 78%; in assay [3] (setting [7]), 89.8%. Moreover, the differential viability (reversal) in assay [3] (H69AR cells + 2 uM doxorubicin) was 11.7% (inactive). For the same molecule, the values for the inhibition in assay [4] and in assay [5] were -5.6% (inactive) and 11.3% (inactive), respectively.

With `O=S(=O)(c1ccccc1)N1CCSC1c1ccco1` (stereo not given), the viability in assay [1] was 83.6% (inactive); in assay [2] it was 72.2% (inactive); in assay [3] (setting [6]), 87.9%; in assay [3] (setting [7]), 72.2%. Besides, the differential viability (reversal) in assay [3] (H69AR cells + 2 uM doxorubicin) is -15.6% (inactive). Moreover, the inhibition – broadly, the relative decrease from the control value, in per cent – is -0.13% (inactive) in assay [4] and 5.56% (inactive) in assay [5].

Consider `Cn1nc(-c2ccc(C(=O)N3CCN(c4ccccc4)CC3)cc2)c2ccccc2c1=O`, for which the viability in assay [1] is 71.2% (inactive); in assay [2], 92.4% (inactive); in assay [3] (setting [6]), 88.9%; in assay [3] (setting [7]), 92.4%. The differential viability (reversal) in assay [3] (H69AR cells + 2 uM doxorubicin) is 3.5% (inactive). For the same molecule, the inhibition in assay [4] was 0.26% (inactive); in assay [5], 27.3% (inactive).

Consider `O=C(NC1CCCCC1)C(c1ccc(Cl)cc1)N(C(=O)c1cnccn1)c1ccc2c(c1)OCO2` (stereo not given), for which the viability in assay [1] is 80.4% (inactive); in assay [2], 80.2% (inactive); in assay [3] (setting [6]), 75.8%; in assay [3] (setting [7]), 80.2%. Besides, the differential viability (reversal) in assay [3] (H69AR cells + 2 uM doxorubicin) is 4.39% (inactive). The inhibition in assay [4] was -5.47% (inactive); in assay [5], -5.71% (inactive).

As to `CCCn1c(SCC(=O)NCc2ccco2)nc2c1c(=O)n(C)c(=O)n2C`, the viability in assay [1] was 87.6% (inactive); in assay [2], 94.4% (inactive); in assay [3] (setting [6]), 78.5%; in assay [3] (setting [7]), 94.4%. Further, the differential viability (reversal) in assay [3] (H69AR cells + 2 uM doxorubicin) was 15.9% (inactive). The inhibition in assay [4] was -7.87% (inactive); in assay [5], 2.38% (inactive).

Turning to `CC(=O)OC(C(=O)NCc1ccco1)c1cccnc1` (stereo not given), the viability in assay [1] is 104% (inactive); in assay [2], 87% (inactive); in assay [3] (setting [6]), 83.6%; in assay [3] (setting [7]), 87%. In addition, the differential viability (reversal) in assay [3] (H69AR cells + 2 uM doxorubicin) is 3.39% (inactive). Besides, the inhibition in assay [4] is -2.08% (inactive); in assay [5] it was 2.86% (inactive).

As to `CC1(C)CC(=O)C=C(NCCN2CCN(C(=O)Nc3ccccc3)CC2)C1`, the viability in assay [1] was 103% (inactive); in assay [2], 96.4% (inactive); in assay [3] (setting [6]), 89.8%; in assay [3] (setting [7]), 96.4%. Besides, in assay [3] (H69AR cells + 2 uM doxorubicin), the differential viability (reversal) was 6.64% (inactive). In addition, the inhibition in assay [4] was -5.07% (inactive); in assay [5], 3.97% (inactive).

On to `CCn1c(SCC(=O)NCCc2ccc(Cl)cc2)nnc1-c1cccs1`, for which the viability was 87.7% (inactive) in assay [1], 98.9% (inactive) in assay [2], 94.3% in assay [3] (setting [6]) and 98.9% in assay [3] (setting [7]). Moreover, the differential viability (reversal) in assay [3] (H69AR cells + 2 uM doxorubicin) was 4.62% (inactive). In addition, the inhibition in assay [4] was 4.03% (inactive); in assay [5] it was 3.17% (inactive).

Take `CCOC(=O)C1CCN(C(=O)CN(Cc2ccccc2)S(C)(=O)=O)CC1`: the viability is 112% (inactive) in assay [1], 92.1% (inactive) in assay [2], 93.3% in assay [3] (setting [6]) and 92.1% in assay [3] (setting [7]). Also, in assay [3] (H69AR cells + 2 uM doxorubicin), the differential viability (reversal) was -1.19% (inactive). In addition, the results for the inhibition in assay [4] and in assay [5] were -6.4% (inactive) and 2.7% (inactive), respectively.

`CN(C)CCSc1nnc2sc3ccccc3n12`: the viability was 94.2% (inactive) in assay [1], 92.8% (inactive) in assay [2], 93.7% in assay [3] (setting [6]) and 92.8% in assay [3] (setting [7]). Moreover, the differential viability (reversal) in assay [3] (H69AR cells + 2 uM doxorubicin) is -0.905% (inactive). Besides, the inhibition in assay [4] is -5.92% (inactive); in assay [5], -5.08% (inactive).

`Cc1cc(C)n(-c2nc(C)nc3c2cnn3-c2ccccc2)n1`: the viability in assay [1] was 87.4% (inactive); in assay [2] it was 87.3% (inactive); in assay [3] (setting [6]), 88.8%; in assay [3] (setting [7]), 87.3%. For the same molecule, the differential viability (reversal) in assay [3] (H69AR cells + 2 uM doxorubicin) was -1.5% (inactive). For the same molecule, the inhibition is -3.77% (inactive) in assay [4] and 6.19% (inactive) in assay [5].

Regarding `COc1ccc(CCNC(=O)C2CCCN(c3nn4c(=O)cc(C)nc4s3)C2)cc1OC` (stereo not given), the viability in assay [1] was 78.6% (inactive); in assay [2], 86.4% (inactive); in assay [3] (setting [6]), 91%; in assay [3] (setting [7]), 86.4%. Further, the differential viability (reversal) in assay [3] (H69AR cells + 2 uM doxorubicin) is -4.58% (inactive). In addition, the results for the inhibition in assay [4] and in assay [5] were -6.8% (inactive) and 3.65% (inactive), respectively.

For `Cc1ccc(CC23CN4CCN(CC(C4)C2O)C3)c(C)c1` (stereo not given), the viability is 109% (inactive) in assay [1], 94.6% (inactive) in assay [2], 86.1% in assay [3] (setting [6]) and 94.6% in assay [3] (setting [7]). Also, the differential viability (reversal) in assay [3] (H69AR cells + 2 uM doxorubicin) was 8.52% (inactive). The inhibition was -2.37% (inactive) in assay [4] and 3.02% (inactive) in assay [5].

`CC(=O)N1CCN(S(=O)(=O)c2ccc(S(=O)(=O)NC3CC3)cc2)CC1`: the viability was 112% (inactive) in assay [1], 92.3% (inactive) in assay [2], 87.3% in assay [3] (setting [6]) and 92.3% in assay [3] (setting [7]). Further, in assay [3] (H69AR cells + 2 uM doxorubicin), the differential viability (reversal) is 5.03% (inactive). The inhibition is -6.8% (inactive) in assay [4] and 2.86% (inactive) in assay [5].

Take `CON(C)c1nc(Oc2ccc(=O)[nH]n2)nc(N(C)C)n1`: the viability in assay [1] is 87.6% (inactive); in assay [2], 97.9% (inactive); in assay [3] (setting [6]), 86.2%; in assay [3] (setting [7]), 97.9%. In addition, in assay [3] (H69AR cells + 2 uM doxorubicin), the differential viability (reversal) was 11.8% (inactive). Further, the inhibition in assay [4] was -4.4% (inactive); in assay [5] it was 4.44% (inactive).

Turning to `CCc1c(C(=O)Nc2cc(C)ccc2OC)[nH]c(C)c1C(C)=O`, the viability was 45.3% (inactive) in assay [1], 82% (inactive) in assay [2], 83.5% in assay [3] (setting [6]) and 82% in assay [3] (setting [7]). Moreover, the differential viability (reversal) in assay [3] (H69AR cells + 2 uM doxorubicin) was -1.42% (inactive). Besides, the inhibition is -2.8% (inactive) in assay [4] and 14.3% (inactive) in assay [5].

In the case of `Cc1ccccc1NC(=O)c1ccccc1`, the viability in assay [1] is 103% (inactive); in assay [2], 99.6% (inactive); in assay [3] (setting [6]), 87.8%; in assay [3] (setting [7]) it was 99.6%. Further, the differential viability (reversal) in assay [3] (H69AR cells + 2 uM doxorubicin) is 11.8% (inactive). The results for the inhibition in assay [4] and in assay [5] were -5.92% (inactive) and 2.7% (inactive), respectively.

Consider `CCc1nnc(NC(=O)CCC(=O)Nc2ccccc2)s1`, for which the viability is 94.8% (inactive) in assay [1], 90% (inactive) in assay [2], 92.9% in assay [3] (setting [6]) and 90% in assay [3] (setting [7]). In addition, in assay [3] (H69AR cells + 2 uM doxorubicin), the differential viability (reversal) is -2.88% (inactive). For the same molecule, the inhibition is -4.27% (inactive) in assay [4] and 5.71% (inactive) in assay [5].

In the case of `CCOC(=O)c1cc2oc(C)cc2n1CC(=O)OC1CCCCC1`, the viability in assay [1] is 90.9% (inactive); in assay [2], 87.3% (inactive); in assay [3] (setting [6]), 86.8%; in assay [3] (setting [7]), 87.3%. Moreover, the differential viability (reversal) in assay [3] (H69AR cells + 2 uM doxorubicin) was 0.485% (inactive). Further, the results for the inhibition in assay [4] and in assay [5] were -2.73% (inactive) and 5.24% (inactive), respectively.

As to `Cc1ccc2nc(CSc3nnc(-c4ccco4)n3-c3ccccc3)cc(=O)n2c1`, the viability in assay [1] was 109% (inactive); in assay [2], 87.2% (inactive); in assay [3] (setting [6]), 98%; in assay [3] (setting [7]) it was 87.2%. Further, in assay [3] (H69AR cells + 2 uM doxorubicin), the differential viability (reversal) was -10.8% (inactive). In addition, the inhibition in assay [4] is 4.81% (inactive); in assay [5], 16.4% (inactive).
